# Shown are actives, neighbours in structure and some others; about 12% of the full set was active somewhere.
# WT yeast gro inh – growth inhibition of WT yeast, mitochondrial fusion screen; mitochondrial fusion phenotypic screen, WT strain; inhibition, % at 10 µM; 2.1% of 190,000 active; AID 1362; in the data active = inhibition above about 58%; tested in S. cerevisiae
# Diaph inh CS – counter-screen for diaphorase-based assays: diaphorase inhibitors and chemical oxidizers | diaphorase resazurin-to-resorufin fluorescence, NADH, 16 min; bacterial (C. kluyveri) enzyme, not human | inhibition, % at 20 µM | 0.69% of 190,000 active | AID 1217;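 active = primary screen inhibition at 20 µM above a set limit, cut at about 50% in these data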;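 note: plate controls were DMSO with full reaction for no effect and wells lacking NADH for full effect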
#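 material = Clostridium kluyveri diaphorase enzyme | amount = 0.14 U/mL diaphorase, enzyme working solution | schedule = incubation 16 min, room temperature | detection = fluorescence of resorufin formed from resazurin, Ex 544/Em 590 nm | benchmarks = positive control minus NADH, DMSO neutral control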
# Cl transport mod – KCC2 (human) Cl- transport modulation. Q9H2X9. B-score of Tl+ flux slope (higher = more flux/activation; lower = inhibition) at 10 µM. 2.2% of 190,000 active. KCC2 cells, thallium flux FluoZin-2 fluorescence;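 active = thallium flux slope and its plate-corrected score both differing from the plate sample mean at a set confidence after two filtering rounds, in either direction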;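 note: slope of fluorescence scaled to starting intensity during 10 to 20 s after thallium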
# ROMK primary – modulators of human ROMK potassium channel. P48048. Tet-inducible ROMK, thallium flux fluorescence; actives lie on both sides. B-score at 10 µM. 2% of 130,000 active. AID 1918;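 active = signal ratio slope over the read window, or its plate-corrected B-score, at least 3 SD from the plate mean, either direction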;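 note: B-score of the F/F0 ratio slope over 7 to 12 s after thallium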
# Target sequence (P48048 whole entry, looked up): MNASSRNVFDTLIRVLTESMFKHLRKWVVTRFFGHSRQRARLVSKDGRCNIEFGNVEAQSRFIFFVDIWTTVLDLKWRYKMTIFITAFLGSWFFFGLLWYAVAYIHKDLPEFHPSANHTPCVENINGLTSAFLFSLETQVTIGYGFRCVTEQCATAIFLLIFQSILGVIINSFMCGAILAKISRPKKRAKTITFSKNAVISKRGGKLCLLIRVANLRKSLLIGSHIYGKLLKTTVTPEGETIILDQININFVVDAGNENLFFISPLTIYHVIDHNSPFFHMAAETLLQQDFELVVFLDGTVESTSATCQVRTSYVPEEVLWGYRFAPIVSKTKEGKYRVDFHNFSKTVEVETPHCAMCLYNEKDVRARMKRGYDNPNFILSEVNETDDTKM
# Diaphorase act – activates diaphorase or chemically reduces, flagging diaphorase assay artifacts. Diaphorase/resazurin coupled assay, resorufin fluorescence, 16 min; active compounds read high; 1 = vehicle wells, 0 = NADH-free wells. activation factor at 20 µM. 0.005% of 190,000 active. AID 1229;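 active = diaphorase activity raised at least twofold by the compound at 20 µM; inactive = activation factor below 2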
#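 Material: Clostridium kluyveri diaphorase, purified enzyme; Quantity: enzyme 0.07 U/mL final; Medium: HEPES pH 7.4 buffer with MgCl2 and Tween 20; Dosing: single compound dose of 20 µM, 1% DMSO final; Schedule: 16 min reaction at room temperature; Measured by: red resorufin fluorescence at 544/590 nm excitation/emission.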
# Lmaj promast – Leishmania major promastigote growth inhibition | Leishmania major promastigotes, resazurin fluorescence viability | inhibition, % at 10 µM | 9% of 200,000 active; in the data active = inhibition above about 50%;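 note: promastigotes grown with compound for 44 hours at 28 °C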
# * = called active by the depositor; x = no result shown.
SMILES,WT yeast gro inh,Diaph inh CS,Cl transport mod,ROMK primary,Diaphorase act,Lmaj promast
O=c1[nH]c2ccccc2nc1N1CCOCC1,-14,14,0.99,x,0.9,-1
Cn1cccc1/C=C1\CCc2ccccc2C1=O,60*,45,-0.98,-0.64,0.5,-2
CC(C)c1ccc(N=c2c([N+](=O)[O-])nn(-c3ccc4c(c3)OCCO4)n2O)cc1,29,24,0.016,0.12,0.8,2
O=C1CC(N2CCN(C/C=C/c3ccccc3)CC2)C(=O)N1CCc1ccccc1 (configuration not stated),-7,10,x,x,0.9,93*
Cc1cccc(-n2nnc3c(=O)n(Cc4ccccn4)cnc32)c1,-2,11,0.19,0.23,0.9,-1
CCN1CCN(C(=O)c2cc3c(-c4ccc(Cl)cc4)nn(C)c3s2)CC1,5,9,x,x,0.9,52*
Cn1cc(/C=N/Nc2ccccc2)c2ccccc21,-3,18,0.2,-0.91,0.8,63*
COc1cc(/C=N/NC(=O)COc2c(C)cc([N+](=O)[O-])cc2C)ccc1OC(=O)c1ccccc1,14,17,0.53,-0.3,0.8,99*
CCOC(=O)C1(Cc2cccc(OC)c2)CCN(Cc2ccc3c(c2)OCCO3)CC1,6,9,-1.4,-1.4,0.9,95*
NS(=O)(=O)c1ccc(NC(=O)COC(=O)/C(=C/c2cccs2)c2cccs2)cc1,3,28,0.52,0.62,0.7,-5
CCN1CCN(Cc2ccc(OCc3ccccc3)cc2)CC1,8,17,x,x,0.8,92*
Cc1ccc(NS(=O)(=O)c2ccc(C3CCCCC3)cc2)cc1,80*,22,0.18,0.43,0.8,13
Cc1nn(C(=O)CCCn2cc([N+](=O)[O-])cn2)c(C)c1Cl,-1,-2,-0.78,0.04,1,6
O=C(/C=C/c1cccc([N+](=O)[O-])c1)N1CCN(S(=O)(=O)c2cccs2)CC1,17,11,-0.11,-0.57,0.9,66*
Cc1ccc(S(=O)(=O)CC2CSc3nc4ccccc4n32)cc1 (configuration not stated),3,12,-0.42,x,0.9,-7
CC1CCCC(NC(=O)COC(=O)CCC2CCCC2)C1C (configuration not stated),13,-4,x,0.45,1,0
Cc1cc(Cn2ccnc2)c(C)cc1Cn1ccnc1,-5,19,-0.81,0.24,0.8,98*
CCN(CC)CCCN(Cc1cc2cc3c(cc2[nH]c1=O)OCO3)C(=S)Nc1ccccc1OC,-1,17,-0.8,-0.23,0.8,-4
COc1cc(-c2nc3c[n+](CC(=O)c4ccccc4)ccc3n2C)cc(OC)c1OC,11,11,1.9,-0.027,0.9,-3
Cc1ccc(C)c(OCC(=O)N/N=C/c2c(C)nn(-c3ccccc3)c2Cl)c1,25,10,0.52,2,0.9,7
CC1(C(=O)N(Cc2ccccc2)Cc2ccccc2)CC1(Br)Br (configuration not stated),83*,16,-1.2,0.53,0.8,6
CC1(C)CC2CC(C)(CN2C(=O)c2cc(-c3ccccc3O)on2)C1 (configuration not stated),63*,8,1.1,x,0.9,18
Fc1ccccc1NC(=S)N(CCN1CCCCC1)Cc1ccco1,4,8,-0.021,-0.17,0.9,7
CC1CN(CCOc2ccc(Cl)cc2Cl)CC(C)O1 (configuration not stated),22,15,-0.18,0.36,0.8,40
COc1cc(CC(CC(=O)O)CC(C)OCc2ccccc2)cc(OC)c1 (configuration not stated),-17,10,0.88,0.51,0.9,49
CN1CCCC1CCNS(=O)(=O)c1ccc(Br)cc1 (configuration not stated),0,6,0.51,-0.25,0.9,96*
COc1ccc(/C=C(\C#N)C(=O)OCC(=O)NCc2ccc(Cl)cc2)cc1,5,4,-0.61,-0.3,1,59*
CCCCn1c(SCC(=O)NCc2ccco2)nc2ccccc2c1=O,-6,24,9.1*,-1.2,0.8,-6

# Source: PubChem
